# Reference: ChEMBL document CHEMBL1914378, “Synthesis and apoptosis inducing ability of new anilino substituted pyrimidine sulfonamides as potential anticancer agents” (Eur J Med Chem, 2011)
# pIC50: −log10 of the molar value. Counter-ions that a name gives are not always drawn. Active and inactive are the calls of the source. The calls are words filed in the database; no cut-off is given here.
# Tests used:
# MCF7 = test: Cytotoxicity against human MCF7 cells after 24 hrs by MTT assay; type: functional, cell-based; conditions: MCF7, 24 h
# MDA-MB-231 = test: Cytotoxicity against human MDA-MB-231 cells after 24 hrs by MTT assay; type: functional, cell-based; conditions: MDA-MB-231, 24 h
# K562 [1] = test: Cytotoxicity against human K562 cells after 24 hrs by MTT assay; type: functional, cell-based; conditions: K562, 24 h
# K562 [2] = test: Induction of apoptosis in human K562 cells assessed as upregulation of caspase3 protein expression at 10 uM after 24 hrs by Western blot analysis; type: functional, cell-based
# Summary of the method: (§1)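 K562 cells treated 24 h with compound at 10 (micro)M; lysed in ice-cold RIPA with protease/phosphatase inhibitors, centrifuged 12,000 rpm 10 min, protein by Bradford. 30 µg per lane on 12% SDS-PAGE, PVDF transfer, blocked 2 h RT in TBST with 5% blocking powder. Primary antibody 4 °C overnight, HRP secondary 1:2000 1 h RT; chemiluminescence; β-actin loading control; untreated cells as control.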
# K562 [3] = test: Antiproliferative activity against human K562 cells assessed as reduction in incorporation of BrdU into cellular DNA at 10 uM after 24 hrs; type: functional, cell-based
# Summary of the method: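 K562 cells seeded 15,000/well, grown 24 h, then labelled with BrdU 5 h at RT, then exposed to compound at final 10 (micro)M for 24 h. Detection by anti-BrdU, HRP secondary (1:2000) 30 min, TMB substrate 30 min at room temperature; optical density read at 450 nm.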
# K562 [4] = test: Inhibition of NF-kappaB p65 in human K562 cells assessed as down regulation of STAT3 protein level at 10 uM after 24 hrs by Western blot analysis; type: cell-based; summary of the method: as §1
# K562 [5] = test: Induction of apoptosis in human K562 cells assessed as upregulation of caspase7 protein expression at 10 uM after 24 hrs by Western blot analysis; type: functional, cell-based; summary of the method: as §1
# K562 [6] = test: Cell cycle arrest in human K562 cells at G1 phase assessed as decrease in cyclin D1 protein level at 10 uM after 24 hrs by Western blot analysis relative to control; type: functional, cell-based; summary of the method: as §1
# K562 [7] = test: Induction of apoptosis in human K562 cells assessed as effect on TNFR1 protein expression at 10 uM after 24 hrs by Western blot analysis; type: functional, cell-based
# K562 [8] = test: Induction of apoptosis in human K562 cells assessed as DNA fragmentation at 10 uM after 24 hrs by TUNEL assay; type: functional, cell-based
# Summary of the method: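 TUNEL on K562 cells after 24 h exposure at 10 (micro)M: TdT-mediated incorporation of fluorescein-dUTP at free 3'-OH ends of fragmented DNA, run per kit maker's protocol; green-stained cells scored as TUNEL-positive; untreated cells as staining control.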
# K562 [9] = test: Cell cycle arrest in human K562 cells at G1 phase assessed as decrease in CDK4 protein level at 10 uM after 24 hrs by Western blot analysis relative to control; type: functional, cell-based; summary of the method: as §1
# K562 [10] = test: Inhibition of NF-kappaB p65 in human K562 cells assessed as decrease of S473 phosphorylated Akt1 level at 10 uM after 24 hrs by Western blot analysis; type: cell-based; summary of the method: as §1
# K562 [11] = test: Inhibition of NF-kappaB p65 in human K562 cells at 10 uM after 24 hrs by Western blot analysis; type: cell-based; summary of the method: as §1
# K562 [12] = test: Antiproliferative activity against human K562 cells assessed as down regulation of c-myc protein expression at 10 uM after 24 hrs by Western blot analysis relative to control; type: functional, cell-based; summary of the method: as §1
SMILES,pIC50 (MCF7),pIC50 (MDA-MB-231),pIC50 (K562 [1]),Activity (K562 [2]),Activity (K562 [3]),Activity (K562 [4]),Activity (K562 [5]),Activity (K562 [6]),Activity (K562 [7]),Activity (K562 [8]),Activity (K562 [9]),Activity (K562 [10]),Activity (K562 [11]),Activity (K562 [12])
COc1cc(-c2ccnc(Nc3cc(NS(=O)(=O)c4ccc5ccccc5c4)ccc3C)n2)cc(OC)c1OC,4.94,5.12,5.01,–,–,–,–,–,–,–,–,–,–,–
Cc1ccc(NS(=O)(=O)c2ccc(-c3ccccc3)cc2)cc1Nc1nccc(-c2cccnc2)n1,4.93,5.10,5.02,–,–,–,–,–,–,–,–,–,–,–
COc1ccc(S(=O)(=O)Nc2ccc(C)c(Nc3nccc(-c4cc(OC)c(OC)c(OC)c4)n3)c2)cc1OC,4.94,5.13,5.07,Active,Active,Active,Active,Active,inactive,Active,Active,Active,–,–
Cc1ccc(NS(=O)(=O)c2ccc(Cl)cc2)cc1Nc1nccc(-c2cccnc2)n1,4.93,5.11,4.99,–,–,–,–,–,–,–,–,–,–,–
COc1ccc(S(=O)(=O)Nc2ccc(C)c(Nc3nccc(-c4cc(OC)c(OC)c(OC)c4)n3)c2)cc1,4.91,5.16,5.04,–,–,–,–,–,–,–,–,–,–,–
Cc1ccc(NS(=O)(=O)c2cnc3ccccc3c2)cc1Nc1nccc(-c2cccnc2)n1,5.00,5.14,5.23,Active,Active,Active,Active,Active,inactive,Active,Active,Active,inactive,–
Cc1ccc(NS(=O)(=O)c2ccc3ccccc3c2)cc1Nc1nccc(-c2cccnc2)n1,4.92,5.08,5.00,–,–,–,–,–,–,–,–,–,–,–
COc1cc(-c2ccnc(Nc3cc(NS(=O)(=O)c4ccc(-c5ccccc5)cc4)ccc3C)n2)cc(OC)c1OC,5.03,5.16,5.25,Active,Active,Active,Active,Active,inactive,Active,Active,Active,Active,Active
Cc1ccc(NC(=O)c2ccc(CN3CCN(C)CC3)cc2)cc1Nc1nccc(-c2cccnc2)n1 [IMATINIB MESYLATE],6.08,5.74,6.68,–,–,–,–,–,–,–,–,–,–,–
